Screening results (PubChem BioAssay)
TRPC4 act – opens the mouse TRPC4 cation channel. Q9QUQ5. HEK293 TRPC4beta/mu-opioid, Fluo4 calcium fluorescence; active compounds read high. B-score at 10 µM. 310,000 compounds, 0.49% hits;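 active means B-score above 5 SD of library B-scores, and initial fluorescence ratio not above library mean plus 5 SD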;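 further: positive B-score marks a calcium rise read as TRPC4 activation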
Target sequence (Q9QUQ5 whole entry, looked up): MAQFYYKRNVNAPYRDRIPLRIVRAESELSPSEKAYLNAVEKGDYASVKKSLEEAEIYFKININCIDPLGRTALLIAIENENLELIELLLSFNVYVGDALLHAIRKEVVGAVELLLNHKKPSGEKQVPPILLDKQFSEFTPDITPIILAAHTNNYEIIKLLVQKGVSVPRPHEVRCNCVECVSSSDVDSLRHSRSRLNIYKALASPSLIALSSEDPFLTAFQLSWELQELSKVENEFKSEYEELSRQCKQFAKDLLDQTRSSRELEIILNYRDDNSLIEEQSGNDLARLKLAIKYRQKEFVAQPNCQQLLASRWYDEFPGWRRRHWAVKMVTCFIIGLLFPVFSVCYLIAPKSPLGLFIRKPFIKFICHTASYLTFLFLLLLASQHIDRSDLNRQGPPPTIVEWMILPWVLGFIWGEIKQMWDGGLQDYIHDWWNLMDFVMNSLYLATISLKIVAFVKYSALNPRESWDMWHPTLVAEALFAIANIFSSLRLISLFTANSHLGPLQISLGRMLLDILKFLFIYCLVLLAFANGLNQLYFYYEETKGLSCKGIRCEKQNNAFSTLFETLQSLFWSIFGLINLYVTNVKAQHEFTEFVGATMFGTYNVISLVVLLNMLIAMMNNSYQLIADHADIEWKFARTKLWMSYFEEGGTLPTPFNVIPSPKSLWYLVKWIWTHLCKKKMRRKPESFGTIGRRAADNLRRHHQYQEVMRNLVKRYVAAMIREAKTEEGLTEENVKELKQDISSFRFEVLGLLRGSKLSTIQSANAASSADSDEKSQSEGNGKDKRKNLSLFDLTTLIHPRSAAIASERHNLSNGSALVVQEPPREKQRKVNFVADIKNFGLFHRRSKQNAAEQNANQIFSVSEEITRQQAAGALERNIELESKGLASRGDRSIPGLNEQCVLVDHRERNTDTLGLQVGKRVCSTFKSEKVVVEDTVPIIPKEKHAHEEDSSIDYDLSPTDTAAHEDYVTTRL
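Technique: kinetic Fluo4 calcium fluorescence; Test system: TRPC4beta and mu-opioid receptor HEK293 stable cells; Measure: B-scored integrated calcium fluorescence ratio; Benchmarks: low control buffer alone, high control maximal DAMGO; Schedule: 45 min room-temperature Fluo4 loading, 110 s read.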
TRPC4 inh – TRPC4 (mouse) channel inhibition; HEK293 TRPC4beta/mu-opioid, DAMGO-evoked Fluo4 calcium flux; active compounds read low; B-score at 10 µM; 300,000 compounds, 0.39% hits;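 active means B-score over 3 SD under the library average, no early fluorescence shift, positive overall ratio signal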
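Assay system: Stable TRPC4beta/mu-opioid receptor HEK293 cells | Reagent: DAMGO in two steps, submaximal then maximal | Compound dosing: Single concentration per test compound | Signal: Fluo4 Ca2+ flux fluorescence | Evaluation: Per-well B score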
TRPC4 PAM – TRPC4 (mouse) allosteric potentiation | Q9QUQ5 | HEK293 TRPC4beta/mu-opioid, DAMGO EC20, Fluo-4 Ca2+ flux; active compounds read high | B-score at 10 µM | 310,000 compounds, 0.42% hits;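 active means B-score of calcium response area above 5 SD of library B-scores, with initial fluorescence ratio within 5 SD of library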;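 further: B-score of integrated fluorescence ratio over time as area under calcium response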
TRPC6 inh – blocks the mouse TRPC6 cation channel; Q61143; HEK293-TRPC6, membrane potential dye, ACh-evoked depolarization; active compounds read low; B-score at 10 µM; 310,000 compounds, 1.1% hits; AID 2553;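 active means B-score under library mean minus 3 SD, initial fluorescence not abnormally high, positive integrated signal ratio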;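 further: B-score derived from integrated fluorescence ratio over the kinetic read; more negative B-score means stronger inhibition of depolarization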
TRPC6 act – activators of mouse TRPC6 channel. HEK293-TRPC6 membrane potential dye fluorescence; active compounds read high. B-score at 10 µM. 310,000 compounds, 0.13% hits. AID 2550;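 active means B-score of the integrated fluorescence ratio above library mean plus 3 SD, and starting fluorescence ratio within library mean plus 5 SD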;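 further: higher score means more depolarization so channel activation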
TRPC4 spec 2 – second selectivity test of TRPC6 inhibitors: effect on mouse TRPC4. shares compounds with TRPC6 inh. HEK293 TRPC4/MOR, membrane potential dye fluorescence; channel activated by saturating DAMGO dose. inhibition, % at 10 µM. 920 compounds, 42% hits;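 active means compounds whose fluorescence signal differed from control wells by over 3 SD, either direction, in both duplicate plates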
TRPC4 spec – selectivity of TRPC6 inhibitors: effect on mouse TRPC4; shares compounds with TRPC6 inh; 920 compounds, 61% hits; activity change, negative = inhibition, % at 10 µM; HEK293 TRPC4/mu-opioid, membrane potential fluorescence;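 active means rise or fall in signal beyond 3 SD of buffer-only wells in both replicate plates, either sign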;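 further: integrated kinetic ratio of fluorescence range over baseline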
HEK293 MPD ctr 2-1 – second counter-screen for TRPC6 inhibitors: parental HEK293 cells | AID 2779 | shares compounds with TRPC6 inh | signal change vs control, % at 10 µM | 920 compounds, 31% hits | parental HEK293 membrane potential dye fluorescence; maximal acetylcholine challenge after compound addition;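 active means membrane potential signal moving either way by over 3 SD of the maximum-effect control, in both duplicate plates, meaning non-specific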
HEK293 MPD ctr-1 – parental HEK293 nonspecific activity of TRPC6 inhibitors | membrane potential signal change, % at 10 µM | shares compounds with TRPC6 inh | 920 compounds, 60% hits | parental HEK293 membrane potential dye fluorescence;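 active means membrane potential signal shifting up or down by more than 3 SD of buffer-only wells, on both duplicate plates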
HEK293 MPD ctr-2 – parental HEK293 nonspecific activity of TRPC6 modulators | shares compounds with TRPC6 inh | membrane potential dye fluorescence | membrane potential signal change, % at 10 µM | 2,400 compounds, 51% hits;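 active means membrane potential signal moves up or down beyond 5 SD from buffer-only wells, on both duplicate plates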
HEK293 MPD ctr 2-2 – second counter-screen for TRPC6 modulators: effect in parental HEK293 cells. shares compounds with TRPC6 inh. membrane potential dye fluorescence; after compound, maximal acetylcholine stimulation. inhibition, % at 10 µM. 2,400 compounds, 14% hits. AID 488926;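 active means membrane potential signal drops by more than 5 SD from the mean control signal, in both duplicate plates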;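 further: plate controls were acetylcholine ECmax control wells for no effect and buffer only wells for full effect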
TRPC4 ctr mod – tests whether TRPC6 modulators also affect mouse TRPC4; shares compounds with TRPC6 inh; HEK293 TRPC4/mu-opioid, membrane potential fluorescence; percent change from control (negative = decrease, positive = increase), % at 10 µM; 2,400 compounds, 69% hits;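 active means membrane potential signal moved up or down beyond 5 SD of buffer control wells, in both duplicate plates, actives on both sides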;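 further: plate controls were assay buffer wells for no effect and DAMGO maximal-effect wells for full effect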
TRPC4/MOR inh 2 – second check of whether TRPC6 modulators also affect mouse TRPC4; shares compounds with TRPC6 inh; HEK293 TRPC4/mu-opioid, membrane potential dye fluorescence; stimulated with maximal-effect DAMGO; inhibition, % at 10 µM; 2,400 compounds, 55% hits; AID 488928;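 active means drop in membrane potential signal beyond 5 SD of the control wells in both duplicate plates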;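 further: TRPC4 counter screen for TRPC6 hits run under conditions tuned for TRPC6 not TRPC4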
TRPC6 inh conf – mouse TRPC6 inhibitor confirmation | shares compounds with TRPC6 inh | inhibition, % at 10 µM | HEK293-TRPC6, membrane potential dye, ACh-evoked depolarization | 3,300 compounds, 43% hits;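 active means fluorescence ratio falls more than 5 SD below the full-stimulation control mean, in both duplicate runs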;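 further: integrated fluorescence ratio of peak minus minimum over baseline after agonist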
TRPC6 act conf – mouse TRPC6 activator confirmation; 2,800 compounds, 11% hits; AID 488961; shares compounds with TRPC6 inh; HEK293-TRPC6 membrane potential dye fluorescence, FDSS; activation, % at 10 µM;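 active means ratio signal rise beyond 5 SD above unstimulated control wells' mean, seen in both duplicate runs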;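 further: plate controls were buffer EC0 wells for no effect and acetylcholine ECmax response for full effect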
An asterisk follows results filed as active. Only some compounds are listed: those with a hit (about 2.3% of all), similar ones and a draw of the others.

For CCOC(=O)c1sc2nc(C)nc(NCCc3ccccn3)c2c1C the results were TRPC4 act inactive, TRPC4 inh inactive, TRPC4 PAM inactive, TRPC6 inh inactive and TRPC6 act inactive.
For Cc1cccc(-c2cc3nc(C)c(C)c(NCCCn4ccnc4)n3n2)c1 the results were TRPC4 act inactive, TRPC4 inh inactive, TRPC4 PAM inactive, TRPC6 inh -7.37*, TRPC6 act inactive, TRPC4 spec 2 58.0%*, TRPC4 spec -18.2%*, HEK293 MPD ctr 2-1 inactive, HEK293 MPD ctr-1 inactive, TRPC6 inh conf 76.1%* and TRPC6 act conf inactive.
`Cn1c(SCC(=O)N2CCOCC2)nc2sc3c(c2c1=O)CCCC3` gave TRPC4 act inactive, TRPC4 inh inactive, TRPC4 PAM inactive, TRPC6 inh -8.78*, TRPC6 act inactive, TRPC4 spec 2 inactive, TRPC4 spec inactive, HEK293 MPD ctr 2-1 inactive, HEK293 MPD ctr-1 inactive, TRPC6 inh conf inactive and TRPC6 act conf inactive.
Screening N#Cc1c2c(c(NCCCN3CCOCC3)n3c1nc1ccccc13)CCC2 returned TRPC4 act inactive, TRPC4 inh inactive, TRPC4 PAM inactive, TRPC6 inh -6*, TRPC6 act inactive, HEK293 MPD ctr-2 -173.0%*, HEK293 MPD ctr 2-2 70.5%*, TRPC4 ctr mod -35.5%*, TRPC4/MOR inh 2 51.5%*, TRPC6 inh conf 46.5%* and TRPC6 act conf inactive.
`COc1cccc(-c2cc(C(=O)N3CC4(C)CC3CC(C)(C)C4)no2)c1` (stereo not given) gave TRPC4 act inactive, TRPC4 inh inactive, TRPC4 PAM inactive, TRPC6 inh inactive and TRPC6 act inactive.
Screening CC(C)c1cc(C(C)C)c(S(=O)(=O)N2CCNCC2)c(C(C)C)c1 returned TRPC4 act inactive, TRPC4 inh inactive, TRPC4 PAM inactive, TRPC6 inh -5.77*, TRPC6 act inactive, HEK293 MPD ctr-2 inactive, HEK293 MPD ctr 2-2 inactive, TRPC4 ctr mod inactive, TRPC4/MOR inh 2 64.5%*, TRPC6 inh conf 41.5%* and TRPC6 act conf inactive.
